Experimental data published in ChEMBL document CHEMBL1154950, “Biochemical analysis of cellular target of S-trityl-L-cysteine derivatives using affinity matrix” (Bioorg Med Chem Lett, 2010).
Activity calls are given as the source filed them. No cut-off for these calls is given here.

Key:
Assay type in all cases: cell-based
Settings in all cases: HCT-116
[1] = target: T1, Kinesin-like protein KIF11 (Homo sapiens) (UniProt P52732); experiment: Competitive inhibition of affinity bead (R)-2-Amino-N-{2-[2-(2-amino-ethoxy)-ethoxy]-ethyl}-3-[(4-methoxy-phenyl)-diphenyl-methylsulfanyl]-propionamide binding to KSP in human HCT116 cells at 10 umol/L pretreated for 3 hrs by Western blot analysis
T1 sequence (whole entry): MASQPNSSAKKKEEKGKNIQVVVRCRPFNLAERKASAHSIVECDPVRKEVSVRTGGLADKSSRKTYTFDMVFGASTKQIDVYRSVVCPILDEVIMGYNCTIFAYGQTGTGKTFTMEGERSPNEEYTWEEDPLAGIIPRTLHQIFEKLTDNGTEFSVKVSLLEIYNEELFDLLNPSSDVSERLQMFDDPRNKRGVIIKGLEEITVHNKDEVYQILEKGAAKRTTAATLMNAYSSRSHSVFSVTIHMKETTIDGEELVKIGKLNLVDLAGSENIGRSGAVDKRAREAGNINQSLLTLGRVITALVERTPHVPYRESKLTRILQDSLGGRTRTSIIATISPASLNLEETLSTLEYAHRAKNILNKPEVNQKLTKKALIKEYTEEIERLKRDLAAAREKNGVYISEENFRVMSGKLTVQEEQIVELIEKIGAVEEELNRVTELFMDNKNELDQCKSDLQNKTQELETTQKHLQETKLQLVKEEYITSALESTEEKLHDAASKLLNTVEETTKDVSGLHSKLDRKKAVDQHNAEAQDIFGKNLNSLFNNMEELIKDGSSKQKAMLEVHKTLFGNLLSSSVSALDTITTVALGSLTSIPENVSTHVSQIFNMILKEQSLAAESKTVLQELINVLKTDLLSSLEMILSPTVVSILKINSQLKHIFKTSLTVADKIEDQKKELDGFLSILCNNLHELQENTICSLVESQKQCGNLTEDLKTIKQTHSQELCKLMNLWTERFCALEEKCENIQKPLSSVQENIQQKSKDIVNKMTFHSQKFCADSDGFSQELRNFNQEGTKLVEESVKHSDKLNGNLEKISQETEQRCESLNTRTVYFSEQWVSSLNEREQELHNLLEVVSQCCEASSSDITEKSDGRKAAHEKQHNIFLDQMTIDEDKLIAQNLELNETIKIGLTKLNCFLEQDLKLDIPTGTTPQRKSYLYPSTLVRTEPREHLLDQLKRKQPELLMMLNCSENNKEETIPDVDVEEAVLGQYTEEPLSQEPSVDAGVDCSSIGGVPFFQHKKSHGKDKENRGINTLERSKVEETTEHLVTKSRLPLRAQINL

[2] = target: T1, Kinesin-like protein KIF11 (Homo sapiens); experiment: Displacement of affinity bead (R)-2-Amino-N-{2-[2-(2-amino-ethoxy)-ethoxy]-ethyl}-3-[(4-methoxy-phenyl)-diphenyl-methylsulfanyl]-propionamide from KSP in human HCT116 cells after 2 hrs by Western blot analysis
Procedure, shortened: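 This is a cell-free competition assay. Drug-immobilized or ethanolamine control beads were washed and resuspended in binding buffer containing DMSO or compound in DMSO. They were rotated for 2 h at 4 °C with 50 mg/mL BSA and 8 mg/mL HCT116 cytoplasmic extract (freeze–thaw lysate). Beads were washed three times, and KSP on the beads and in the supernatant was assessed by anti-KSP Western blot.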

[3] = target: T1, Kinesin-like protein KIF11 (Homo sapiens); experiment: Inhibition of affinity bead (R)-2-Amino-N-{2-[2-(2-amino-ethoxy)-ethoxy]-ethyl}-3-[(4-methoxy-phenyl)-diphenyl-methylsulfanyl]-propionamide binding to KSP in human HCT116 cells pretreated for 3 hrs by Western blot analysis
[4] = target: T1, Kinesin-like protein KIF11 (Homo sapiens); experiment: Competitive inhibition of affinity bead (R)-2-Amino-N-{2-[2-(2-amino-ethoxy)-ethoxy]-ethyl}-3-[(4-methoxy-phenyl)-diphenyl-methylsulfanyl]-propionamide binding to KSP in human HCT116 cells at >30 umol/L pretreated for 3 hrs by Western blot analysis

Row | Compound | Activity [1] | Activity [2] | inhibition [3] | Activity [4]
1 | CC1(C)CC(=O)C2=C(C1)NC(=S)NC2c1cccc(O)c1 (stereo not drawn) | Active |  |  | 
2 | N[C@@H](CSC(c1ccccc1)c1ccccc1)C(=O)O |  | inactive | inactive | 
3 | N[C@@H](CSC(c1ccccc1)(c1ccccc1)c1ccc(C(F)(F)F)cc1)C(=O)O | Active | Dose-dependent effect | Active | 
4 | NS(=O)(=O)Nc1ccc(-c2ccc(C(F)(F)F)cn2)cc1 | inactive |  |  | Active
